# Results reported in ChEMBL document CHEMBL1938286, “A concise synthesis of viscolin, and its anti-inflammatory effects through the suppression of iNOS, COX-2, ERK phosphorylation and proinflammatory cytokines expressions” (Eur J Med Chem, 2012).
# Activity calls are given as the source filed them. The calls are words filed in the database; no cut-off is given here.
# Legend:
# [1] = test system: Mus musculus; assay: Antiinflammatory activity in ICR mouse assessed as inhibition of carrageenan-induced hind paw edema at 8 mg/kg, ip measured after 4 hrs; type: functional, organism-based; parameters: dose 8 mg/kg
# [2] = test system: Mus musculus; assay: Antiinflammatory activity in carrageenan-stimulated ICR mouse assessed as reduction in COX2 immunoreactive cells at 8 mg/kg, ip measured after 5 hrs; type: functional, organism-based; parameters: dose 8 mg/kg
# [3] = test system: Mus musculus; assay: Antioxidant activity in carrageenan-stimulated ICR mouse assessed as increase in SOD activity at 2 mg/kg, ip measured after 5 hrs; type: functional; conditions: route intraperitoneal
# In short: (§1)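 Male ICR mice (n = 6 per group) received the drug 30 min before intraplantar carrageenan, and paw tissue was taken at the 5th hr. Total SOD was measured by inhibition of cytochrome c reduction, CAT by Aebi's method, and cytosolic GPx by Paglia–Valentine. Activities are in U/mg protein, given as mean ± SEM.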
# [4] = test system: RAW264.7; assay: Antiinflammatory activity in mouse RAW264.7 cells assessed as inhibition of LPS-induced PGE2 production at 10 uM administered 1 hr before LPS challenge measured after 24 hrs by ELISA
# [5] = Antioxidant activity in human neutrophils assessed as inhibition of fMLP/CB-induced superoxide anion generation; type: functional, cell-based; conditions: Neutrophil
# [6] = test system: Mus musculus; assay: Antioxidant activity in carrageenan-stimulated ICR mouse assessed as increase in SOD activity at 8 mg/kg, ip measured after 5 hrs; type: functional; conditions: route intraperitoneal; in short: as §1
# [7] = test system: Mus musculus; assay: Antiinflammatory activity in ICR mouse assessed as decrease in carrageenan-induced serum TNFalpha level at 4 mg/kg, ip; type: functional, organism-based; parameters: dose 4 mg/kg
# In short: (§2)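 Male ICR mice (18–25 g, n = 6 per group). Carrageenan was injected intraplantar into the paw, with drug given 30 min beforehand. Serum was collected at the 5th hr. Nitrite was measured colorimetrically by Griess reaction, and TNF-α by commercial ELISA. Data are mean ± SEM.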
# [8] = test system: Mus musculus; assay: Antioxidant activity in carrageenan-stimulated ICR mouse assessed as increase in CAT activity at 4 mg/kg, ip measured after 5 hrs; type: functional; conditions: route intraperitoneal; in short: as §1
# [9] = test system: Mus musculus; assay: Antioxidant activity in carrageenan-stimulated ICR mouse assessed as increase in CAT activity at 8 mg/kg, ip measured after 5 hrs; type: functional; conditions: route intraperitoneal; in short: as §1
# [10] = test system: RAW264.7; assay: Antiinflammatory activity in mouse RAW264.7 cells assessed as inhibition of LPS-induced NO production administered 1 hr before LPS challenge measured after 24 hrs by Griess method; type: functional, cell-based
# [11] = test system: Mus musculus; assay: Antiinflammatory activity in ICR mouse assessed as decrease in carrageenan-induced serum TNFalpha level at 2 mg/kg, ip; type: functional, organism-based; parameters: dose 2 mg/kg; in short: as §2
# [12] = test system: RAW264.7; assay: Antiinflammatory activity in mouse RAW264.7 cells assessed as inhibition of LPS-induced NO production at 5 uM administered 1 hr before LPS challenge measured after 24 hrs by Griess method; type: functional, cell-based
# [13] = test system: RAW264.7; assay: Antiinflammatory activity in mouse RAW264.7 cells assessed as inhibition of LPS-induced PGE2 production administered 1 hr before LPS challenge measured after 24 hrs by ELISA
# [14] = test system: Mus musculus; assay: Antioxidant activity in carrageenan-stimulated ICR mouse assessed as increase in CAT activity at 2 mg/kg, ip measured after 5 hrs; type: functional; conditions: route intraperitoneal; in short: as §1
# [15] = test system: RAW264.7; assay: Cytotoxicity against mouse RAW264.7 cells after 24 hrs by MTT assay; type: cell-based; conditions: raw264.7, 24 h
# In short: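 RAW 264.7 cells (2 × 10⁵, DMEM + 10% FBS, grown 1 day to near confluence) exposed to test agent with 100 ng/mL LPS for 24 h. After two DPBS washes, 0.5 mg/mL MTT was added for 2 h at 37 °C. Formazan was dissolved in DMSO for 30 min and absorbance read at 570 nm.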
# [16] = test system: Mus musculus; assay: Antioxidant activity in carrageenan-stimulated ICR mouse assessed as increase in GPx activity at 4 mg/kg, ip measured after 5 hrs; type: functional; conditions: route intraperitoneal; in short: as §1
# [17] = test system: Mus musculus; assay: Antiinflammatory activity in carrageenan-stimulated ICR mouse assessed as effect on connective tissue damage at 8 mg/kg, ip measured after 5 hrs; type: functional, organism-based; parameters: dose 8 mg/kg
# In short: (§3)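 Male ICR mice were dosed 30 min before intraplantar carrageenan, and paw biopsies were taken 5 h later. Tissue was fixed in Dietric solution for 1 week at room temperature, dehydrated in graded ethanol and paraffin-embedded. 7-thickness sections were stained with hematoxylin–eosin or Van Gieson and examined by light microscopy.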
# [18] = test system: RAW264.7; assay: Down regulation of COX-2 protein expression in LPS-stimulated mouse RAW264.7 cells at 20 uM after 24 hrs by Western blot analysis; type: functional
# In short: (§4)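 RAW 264.7 cells were pretreated with test agent for 1 h, then stimulated with 100 ng/mL LPS for 24 h. Lysates were made in RIPA buffer and 30 µg protein resolved by SDS-PAGE, blotted to PVDF and blocked with 1% BSA. Primary antibody ran overnight at 4 °C, HRP secondary 1 h at 37 °C. Detection was by ECL, with band intensity expressed relative to control.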
# [19] = test system: Mus musculus; assay: Antiinflammatory activity in ICR mouse assessed as decrease in carrageenan-induced serum TNFalpha level at 8 mg/kg, ip measured after 5 hrs; type: functional, organism-based; parameters: dose 8 mg/kg; in short: as §2
# [20] = test system: Mus musculus; assay: Antiinflammatory activity in ICR mouse assessed as decrease in carrageenan-induced inflammatory response at 8 mg/kg, ip measured after 5 hrs; type: functional, organism-based; parameters: dose 8 mg/kg; in short: as §3
# [21] = test system: RAW264.7; assay: Down regulation of iNOS protein expression in LPS-stimulated mouse RAW264.7 cells at 20 uM after 24 hrs by Western blot analysis; type: functional; in short: as §4
# [22] = test system: RAW264.7; assay: Antiinflammatory activity in mouse RAW264.7 cells assessed as inhibition of LPS-induced PGE2 production at 20 uM administered 1 hr before LPS challenge measured after 24 hrs by ELISA
# [23] = test system: Mus musculus; assay: Antiinflammatory activity in carrageenan-stimulated ICR mouse assessed as decrease in neutrophil number at 8 mg/kg, ip measured after 5 hrs; type: functional, organism-based; parameters: dose 8 mg/kg; in short: as §3
# [24] = test system: Mus musculus; assay: Antioxidant activity in carrageenan-stimulated ICR mouse assessed as increase in SOD activity at 4 mg/kg, ip measured after 5 hrs; type: functional; conditions: route intraperitoneal; in short: as §1
# [25] = target: MAP kinase p38 (Mus musculus) (UniProt P47811+O08911+Q9WUI1+Q9Z1B7); assay: Inhibition of p38 phosphorylation in LPS-stimulated mouse RAW264.7 cells at 5 to 20 uM after 30 mins by Western blot analysis; type: cell-based
# In short: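 RAW 264.7 cells were pretreated with test agent, then stimulated with LPS for 30 min. Phospho-ERK, phospho-JNK and phospho-p38 were assessed by Western blot: RIPA lysates, 30 µg protein, SDS-PAGE, PVDF, primary antibody overnight at 4 °C, HRP secondary and ECL detection.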
compound,measurement,setting,value
COc1cc(CCCc2c(OC)cc(O)c(OC)c2OC)ccc1O [VISCOLIN],Activity,[1],Active
same,Activity,[2],Active
same,Activity,[3],2.45 U/mg
same,Activity,[4],Active
same,IC50,[5],0.58 µg/mL
same,Activity,[6],4.08 U/mg
same,Activity,[7],Active
same,Activity,[8],4.28 U/mg
same,Activity,[9],4.98 U/mg
same,Activity,[10],Dose-dependent effect
same,IC50,[10],17.8 µM
same,Activity,[11],Active
same,Activity,[12],Active
same,IC50,[13],14.4 µM
same,Activity,[14],3.92 U/mg
same,Activity,[15],Non-toxic
same,Activity,[16],10.97 U/mg
same,Activity,[17],Active
same,Activity,[18],70.6%
same,Activity,[19],Active
same,Activity,[20],Active
same,Activity,[21],83.8%
same,Activity,[22],Active
same,Activity,[23],Active
same,Activity,[24],3.46 U/mg
same,inhibition,[25],inactive
